Measured values from ChEMBL document CHEMBL4014309, “Development of an Acrylate Derivative Targeting the NLRP3 Inflammasome for the Treatment of Inflammatory Bowel Disease” (J Med Chem, 2017).
Structures can show the parent of a compound that is named as a salt. Calls of active or inactive are those of the source. No cut-off for these calls is given here.

Experiments:
[1] = target: NACHT, LRR and PYD domains-containing protein 3 (Homo sapiens) (UniProt Q96P20); assay: Inhibition of recombinant human NLRP3 ATPase assessed as hydrolysis of ATP at 100 uM preincubated for 15 mins followed by addition of ATP measured after 40 mins by ADP-Glo assay
Procedure, shortened: (§1)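 Human recombinant NLRP3 (0.105 µg) in 20 mM Tris-HCl pH 7.8, 133 mM NaCl, 20 mM MgCl2, 3 mM KCl, 0.56 mM EDTA, 0.5% DMSO. Compound (100 or 50 µM) was preincubated 15 min at 37 °C, then ATP (250 µM) was added for 40 min at 37 °C. ADP was read by ADP-Glo luminescence. Result is % inhibition vs vehicle; mean ± SEM, ≥3 experiments.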

[2] = Cytotoxicity against human THP1 cells assessed as reduction in cell viability after 72 hrs by MTT assay; type: cell-based; settings: THP-1 cells, read-out: TC50
Procedure, shortened: (§2)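 Human THP-1 cells were exposed to 0.1–100 µM for 72 h, and viability was read by MTT. TC50 is the concentration that cuts viability by 50%; percent viable cells at 100 µM is also reported. Mean ± SEM of ≥3 experiments.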

[3] = target: NACHT, LRR and PYD domains-containing protein 3 (Homo sapiens) (UniProt Q96P20); assay: Inhibition of NLRP3 in PMA-differentiated and LPS-primed human THP1 cells assessed as decrease in ATP-induced pyroptosis measured as LDH activity at 10 uM preincubated for 1 hr followed by ATP addition measured after 1 hr by colorimetric assay relative to control
Procedure, shortened: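 THP-1 cells were PMA-differentiated and LPS-primed, then pretreated with vehicle or compound (10 µM, 1 h). Pyroptosis was triggered with ATP (5 mM). LDH in supernatant was measured colorimetrically 1 h after ATP and expressed as percent decrease versus vehicle, mean ± SEM of ≥3 experiments.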

[4] = Cytotoxicity against human THP1 cells assessed as cell viability at 100 uM after 72 hrs by MTT assay; type: cell-based; settings: THP-1 cells, read-out: Activity; procedure, shortened: as §2
[5] = Cysteamine reactivity of the compound in PBS assessed as second order rate constant for free cysteamine release at 250 uM and pH 7.4 after 90 mins by DTNB reagent based RP-UHPLC analysis
Procedure, shortened: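 Compound (250 µM) was mixed with equimolar cysteamine in pH 7.4 PBS containing 12.5% CH3CN at 37 °C. Free cysteamine was tracked with DTNB at several time points over 90 min. Second-order k2 came from 1/[CAM] = 1/[CAM]0 + kt, using 3–10 points per plot; mean ± SEM of ≥3 experiments.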

[6] = target: NACHT, LRR and PYD domains-containing protein 3 (Homo sapiens) (UniProt Q96P20); assay: Inhibition of recombinant human NLRP3 ATPase assessed as hydrolysis of ATP preincubated for 15 mins followed by addition of ATP measured after 40 mins by ADP-Glo assay; procedure, shortened: as §1
[7] = target: NACHT, LRR and PYD domains-containing protein 3 (Homo sapiens) (UniProt Q96P20); assay: Inhibition of recombinant human NLRP3 ATPase assessed as hydrolysis of ATP at 50 uM preincubated for 15 mins followed by addition of ATP measured after 40 mins by ADP-Glo assay; procedure, shortened: as §1
[8] = target: NACHT, LRR and PYD domains-containing protein 3 (Mus musculus) (UniProt Q8R4B8); assay: Inhibition of NLRP3 inflammasome in LPS-primed C57BL/6 mouse bone marrow derived macrophages assessed as reduction in ATP-induced IL-1beta production at 10 to 100 uM preincubated for 1 hr followed by stimulation with ATP measured after 30 mins by ELISA
Procedure, shortened: (§3)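 C57BL/6 bone marrow macrophages, differentiated with 20% L-cell medium, were primed with LPS (1 µg/mL, 3 h). They were then exposed to compound or vehicle for 1 h and stimulated with ATP (5 mM, 30 min). IL-1β released into the medium was measured by ELISA.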

[9] = target: NACHT, LRR and PYD domains-containing protein 3 (Mus musculus) (UniProt Q8R4B8); assay: Inhibition of NLRP3 inflammasome in LPS-primed C57BL/6 mouse bone marrow derived macrophages assessed as reduction in ATP-induced pyroptosis at 10 to 100 uM preincubated for 1 hr followed by stimulation with ATP measured after 30 mins by LDH release assay
Procedure, shortened: (§4)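 Bone marrow macrophages from C57BL/6 mice, differentiated with 20% L-cell medium, primed with LPS (1 µg/mL, 3 h). Test agent or vehicle was added for 1 h, then ATP (5 mM, 30 min) or nigericin (10 µM, 30 min). IL-1β in the medium was measured by ELISA. LDH in the medium was measured colorimetrically as % of total cellular LDH.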

[10] = target: NACHT, LRR and PYD domains-containing protein 3 (Mus musculus) (UniProt Q8R4B8); assay: Inhibition of NLRP3 inflammasome in LPS-primed C57BL/6 mouse bone marrow derived macrophages assessed as reduction in nigericin-induced IL-1beta production at 10 to 100 uM preincubated for 1 hr followed by stimulation with nigericin measured after 30 mins by ELISA; procedure, shortened: as §4
[11] = target: NACHT, LRR and PYD domains-containing protein 3 (Mus musculus) (UniProt Q8R4B8); assay: Inhibition of NLRP3 inflammasome in LPS-primed C57BL/6 mouse bone marrow derived macrophages assessed as reduction in nigericin-induced pyroptosis at 10 to 100 uM preincubated for 1 hr followed by […] measured after 30 mins by LDH release assay; procedure, shortened: as §4
[12] = target: NACHT, LRR and PYD domains-containing protein 3 (Mus musculus) (UniProt Q8R4B8); assay: Inhibition of NLRP3 inflammasome in LPS-primed C57BL/6 mouse bone marrow derived macrophages assessed as reduction in nigericin-induced pyroptosis at 1 to 100 uM preincubated for 1 hr followed by […] measured after 30 mins by LDH release assay; procedure, shortened: as §4
[13] = target: NACHT, LRR and PYD domains-containing protein 3 (Mus musculus) (UniProt Q8R4B8); assay: Inhibition of NLRP3 inflammasome in LPS-primed C57BL/6 mouse bone marrow derived macrophages assessed as reduction in nigericin-induced IL-1beta production at 1 to 100 uM preincubated for 1 hr followed by stimulation with nigericin measured after 30 mins by ELISA; procedure, shortened: as §4
[14] = target: NACHT, LRR and PYD domains-containing protein 3 (Mus musculus) (UniProt Q8R4B8); assay: Inhibition of NLRP3 inflammasome in LPS-primed C57BL/6 mouse bone marrow derived macrophages assessed as reduction in ATP-induced pyroptosis at 1 to 100 uM preincubated for 1 hr followed by stimulation with ATP measured after 30 mins by LDH release assay
Procedure, shortened: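 LPS-primed (1 µg/mL, 3 h) C57BL/6 bone marrow macrophages were treated with compound or vehicle for 1 h, then given ATP (5 mM, 30 min). LDH in the medium was measured and expressed as percent of total cellular LDH.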

[15] = target: NACHT, LRR and PYD domains-containing protein 3 (Mus musculus) (UniProt Q8R4B8); assay: Inhibition of NLRP3 inflammasome in LPS-primed C57BL/6 mouse bone marrow derived macrophages assessed as reduction in ATP-induced IL-1beta production at 1 to 100 uM preincubated for 1 hr followed by stimulation with ATP measured after 30 mins by ELISA; procedure, shortened: as §3
[16] = Metabolic stability in Sprague-Dawley rat liver microsomes at 100 uM after 2 hrs in presence of NADPH-generating system by UHPLC-MS analysis; type: ADME, microsome; settings: read-out: Stability
Procedure, shortened: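 Rat liver microsomes (0.5 mg protein/mL) in 100 mM phosphate buffer pH 7.4 with NADPH-generating system, compound 100 µM final (≤2% DMSO), 37 °C, shaking, up to 120 min. Samples were taken at 0, 15, 30, 60 and 120 min and quenched with acetonitrile on ice. Analysis by UHPLC-MS; runs were also done without NADPH system. ≥3 independent repeats.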

Liver = assay: Drug level in Sprague-Dawley rat liver microsomes treated with INF39 at 100 uM up to 2 hrs by UHPLC-MS analysis; type: ADME, microsome
serum albumin = serum albumin (Homo sapiens, UniProt P02768); assay: Binding affinity to human serum albumin after 5 mins by RP-UHPLC analysis; type: ADME; settings: read-out: PB (converted)
[17] = target: NACHT, LRR and PYD domains-containing protein 3 (Homo sapiens) (UniProt Q96P20); assay: Irreversible inhibition of His-FLAG- tagged NLRP3-ATPase (unknown origin) at 100 uM preincubated for 55 mins followed by compound wash-out and ATP addition measured after 40 mins by ADP-Glo assay
Procedure, shortened: (§5)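 His-FLAG NLRP3 (105 ng/well) captured on anti-FLAG-coated, BSA-blocked wells for 3 h at 4 °C. Compound (100 µM final, 2% DMSO) preincubated 55 min at 37 °C. Wells were washed three times (or not washed), then ATP (250 µM) was added for 40 min at 37 °C. ADP was read by ADP-Glo. Equal protein loading was checked by anti-His ELISA.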

[18] = target: NACHT, LRR and PYD domains-containing protein 3 (Homo sapiens) (UniProt Q96P20); assay: Irreversible inhibition of His-FLAG- tagged NLRP3-ATPase (unknown origin) at 100 uM preincubated for 55 mins followed by ATP addition measured after 40 mins by ADP-Glo assay; procedure, shortened: as §5

Sequence of NACHT, LRR and PYD domains-containing protein 3 (Mus musculus) (Q8R4B8 whole entry, the tested form may be a part): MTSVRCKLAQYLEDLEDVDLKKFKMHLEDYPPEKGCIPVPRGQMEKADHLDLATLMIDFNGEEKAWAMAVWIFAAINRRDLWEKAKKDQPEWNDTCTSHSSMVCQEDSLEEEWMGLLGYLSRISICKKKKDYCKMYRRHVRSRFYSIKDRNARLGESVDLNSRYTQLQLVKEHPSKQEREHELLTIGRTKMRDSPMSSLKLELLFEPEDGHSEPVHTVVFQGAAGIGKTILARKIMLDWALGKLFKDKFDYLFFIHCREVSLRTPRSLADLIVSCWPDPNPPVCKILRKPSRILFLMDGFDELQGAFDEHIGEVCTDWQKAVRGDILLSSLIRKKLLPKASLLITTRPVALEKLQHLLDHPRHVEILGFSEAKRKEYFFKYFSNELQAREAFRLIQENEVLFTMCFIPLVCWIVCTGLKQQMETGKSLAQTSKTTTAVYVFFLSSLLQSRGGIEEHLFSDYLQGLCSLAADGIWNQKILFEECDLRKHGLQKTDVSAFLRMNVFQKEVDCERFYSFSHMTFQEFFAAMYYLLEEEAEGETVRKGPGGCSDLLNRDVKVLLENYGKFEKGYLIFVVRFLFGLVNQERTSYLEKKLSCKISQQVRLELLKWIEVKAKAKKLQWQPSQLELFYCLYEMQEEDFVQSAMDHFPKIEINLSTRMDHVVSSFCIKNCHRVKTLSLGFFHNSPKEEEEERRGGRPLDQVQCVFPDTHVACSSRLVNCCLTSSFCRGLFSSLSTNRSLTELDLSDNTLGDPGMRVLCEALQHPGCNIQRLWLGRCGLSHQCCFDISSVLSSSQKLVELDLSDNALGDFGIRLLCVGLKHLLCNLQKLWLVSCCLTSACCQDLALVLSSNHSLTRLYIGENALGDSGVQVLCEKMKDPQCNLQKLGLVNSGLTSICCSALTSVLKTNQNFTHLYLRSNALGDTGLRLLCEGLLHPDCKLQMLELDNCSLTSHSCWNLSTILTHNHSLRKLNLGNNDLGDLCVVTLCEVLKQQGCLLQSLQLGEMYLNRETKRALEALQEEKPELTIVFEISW
Sequence of NACHT, LRR and PYD domains-containing protein 3 (Homo sapiens) (Q96P20 whole entry, the tested form may be a part): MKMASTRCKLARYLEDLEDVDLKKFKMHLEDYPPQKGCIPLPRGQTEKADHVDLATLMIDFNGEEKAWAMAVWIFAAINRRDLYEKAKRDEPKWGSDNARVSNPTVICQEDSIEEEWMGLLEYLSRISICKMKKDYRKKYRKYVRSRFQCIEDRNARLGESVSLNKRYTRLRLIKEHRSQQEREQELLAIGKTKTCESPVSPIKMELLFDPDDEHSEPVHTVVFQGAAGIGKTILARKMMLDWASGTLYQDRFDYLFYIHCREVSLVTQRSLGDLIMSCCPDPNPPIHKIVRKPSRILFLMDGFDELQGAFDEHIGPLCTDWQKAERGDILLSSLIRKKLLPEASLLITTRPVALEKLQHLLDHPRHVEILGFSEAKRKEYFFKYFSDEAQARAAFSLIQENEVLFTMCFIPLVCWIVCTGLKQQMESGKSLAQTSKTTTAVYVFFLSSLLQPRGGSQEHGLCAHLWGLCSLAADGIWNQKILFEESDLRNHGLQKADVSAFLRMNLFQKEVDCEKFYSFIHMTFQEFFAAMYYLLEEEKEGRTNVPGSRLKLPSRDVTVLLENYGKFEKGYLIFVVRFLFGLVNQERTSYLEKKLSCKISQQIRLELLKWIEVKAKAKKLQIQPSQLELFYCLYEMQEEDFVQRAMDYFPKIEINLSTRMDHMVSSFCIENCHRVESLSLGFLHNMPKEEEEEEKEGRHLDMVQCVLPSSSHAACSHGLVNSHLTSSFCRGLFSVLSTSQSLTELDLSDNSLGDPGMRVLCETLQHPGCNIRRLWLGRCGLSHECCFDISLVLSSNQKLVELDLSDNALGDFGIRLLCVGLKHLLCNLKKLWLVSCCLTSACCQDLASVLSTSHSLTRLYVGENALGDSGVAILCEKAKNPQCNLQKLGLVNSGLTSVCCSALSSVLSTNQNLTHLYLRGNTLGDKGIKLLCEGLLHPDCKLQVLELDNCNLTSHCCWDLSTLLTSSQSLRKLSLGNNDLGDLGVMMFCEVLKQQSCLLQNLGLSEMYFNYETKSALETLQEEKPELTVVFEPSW
Sequence of serum albumin (P02768 whole entry, the tested form may be a part): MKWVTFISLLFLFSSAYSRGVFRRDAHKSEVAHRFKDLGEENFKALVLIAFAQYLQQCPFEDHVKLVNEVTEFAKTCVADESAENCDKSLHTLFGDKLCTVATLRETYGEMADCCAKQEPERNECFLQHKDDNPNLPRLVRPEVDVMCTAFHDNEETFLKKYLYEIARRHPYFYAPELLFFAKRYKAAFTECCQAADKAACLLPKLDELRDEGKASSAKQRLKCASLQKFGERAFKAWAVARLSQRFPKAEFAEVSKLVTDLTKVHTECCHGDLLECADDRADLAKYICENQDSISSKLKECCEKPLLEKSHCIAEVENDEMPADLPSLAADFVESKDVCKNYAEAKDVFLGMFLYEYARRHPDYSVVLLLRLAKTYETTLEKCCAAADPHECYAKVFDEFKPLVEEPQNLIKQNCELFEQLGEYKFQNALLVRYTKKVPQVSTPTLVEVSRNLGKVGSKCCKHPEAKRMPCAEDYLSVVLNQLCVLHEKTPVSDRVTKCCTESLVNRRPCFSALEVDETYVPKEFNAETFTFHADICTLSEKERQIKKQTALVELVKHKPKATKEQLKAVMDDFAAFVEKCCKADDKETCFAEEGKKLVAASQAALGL

SMILES	inhibition [1]	CC50 at 72 h [2]	inhibition [3]	viability at 72 h, 100 µM [4]	K [5]	inhibition [6]	inhibition [7]	Drug metabolism [5]	also measured
C=C(C(=O)OCC)C(OC)c1ccccc1Cl (configuration not stated)	60%	> 100 µM	37.2%	78.1%	1.6 M⁻¹ s⁻¹	Dose-dependent effect	24%		
Cc1ccc(S(=O)(=O)/C=C/C#N)cc1		1.5 µM							inhibition [8]: Active; inhibition [9]: Active; inhibition [10]: Active; inhibition [11]: Active
C=C(C(=O)O)C(O)c1ccccc1Cl (configuration not stated)	69%	> 100 µM		80.7%		Dose-dependent effect	21%	Metabolite not detected	
COC(=O)/C=C/C(=O)OC [DIMETHYL FUMARATE]	inactive	95.5 µM	65.2%		39 M⁻¹ s⁻¹		inactive		inhibition [12]: Active; inhibition [13]: Active; inhibition [14]: Active; inhibition [15]: Active
C=C(Cc1ccccc1Cl)C(=O)O	44%	> 100 µM	35.8%	102%		Dose-dependent effect	22%	Metabolite not detected	remaining at 2 h, 100 µM [16]: > 99%; Drug metabolism (Liver): Metabolite_Detected
C=C(C(=O)O)C(O)c1ccc(Cl)cc1Cl (configuration not stated)	43%	> 100 µM	40.2%	88.1%		Dose-dependent effect	11%	Metabolite not detected	
C=C(C(=O)OCC)C(O)c1ccc(Cl)cc1Cl (configuration not stated)	35%	68.3 µM	74.4%		1.34 M⁻¹ s⁻¹	Dose-dependent effect	19%		
CC(Cc1ccccc1Cl)C(=O)O (configuration not stated)	15%	> 100 µM	5.2%	98.7%			inactive	Metabolite not detected	
C=C(C(=O)OCC)C(OCCC(=O)OCC)c1ccc(Cl)cc1Cl (configuration not stated)		> 100 µM		87.7%	0.292 M⁻¹ s⁻¹		10%		
O=[N+]([O-])/C=C/c1ccc2c(c1)OCO2		3.2 µM			2.5 M⁻¹ s⁻¹				
C=C(C(=O)OCC)C(O)c1ccccc1Cl (configuration not stated)	72%	65 µM	80.9%		0.824 M⁻¹ s⁻¹	Dose-dependent effect	32%		fraction unbound at 5 min (serum albumin): 0.35
C=C(C(=O)OCC)C(OCCC(=O)OCC)c1ccccc1Cl (configuration not stated)	56%	> 100 µM		95.7%	0.734 M⁻¹ s⁻¹	Dose-dependent effect	27%		
CCOC(=O)C1=CCOC1c1ccccc1Cl (configuration not stated)					8.18 M⁻¹ s⁻¹	Dose-dependent effect			
CCOC(=O)C(C)Cc1ccccc1Cl (configuration not stated)	12%	> 100 µM	3.8%	86.1%		Dose-dependent effect	inactive	Metabolite not detected	inhibition [17]: inactive; inhibition [18]: 10%
C=C(C(=O)OCC)C(OC(C)=O)c1ccccc1Cl (configuration not stated)		33.3 µM			56.2 M⁻¹ s⁻¹				
